According to ChEMBL document CHEMBL3616441, “Discovery of a Selective and CNS Penetrant Negative Allosteric Modulator of Metabotropic Glutamate Receptor Subtype 3 with Antidepressant and Anxiolytic Activity in Rodents” (J Med Chem, 2015):
The source made the active and inactive calls. The calls are words filed in the database; no cut-off is given here.

Tests used:
Plasma = assay: Fraction unbound in rat plasma; type: ADME, cell-free
[1] = Plasma clearance in rat at 0.2 mg/kg, iv administered as cassette dose; type: ADME, organism-based
[2] = target: Metabotropic glutamate receptor 5 (Rattus norvegicus, UniProt P31424); assay: Modulation of rat mGlu5 receptor assessed as calcium mobilization by cell based fluorescence assay; type: functional
Sequence of Metabotropic glutamate receptor 5 (P31424 whole entry): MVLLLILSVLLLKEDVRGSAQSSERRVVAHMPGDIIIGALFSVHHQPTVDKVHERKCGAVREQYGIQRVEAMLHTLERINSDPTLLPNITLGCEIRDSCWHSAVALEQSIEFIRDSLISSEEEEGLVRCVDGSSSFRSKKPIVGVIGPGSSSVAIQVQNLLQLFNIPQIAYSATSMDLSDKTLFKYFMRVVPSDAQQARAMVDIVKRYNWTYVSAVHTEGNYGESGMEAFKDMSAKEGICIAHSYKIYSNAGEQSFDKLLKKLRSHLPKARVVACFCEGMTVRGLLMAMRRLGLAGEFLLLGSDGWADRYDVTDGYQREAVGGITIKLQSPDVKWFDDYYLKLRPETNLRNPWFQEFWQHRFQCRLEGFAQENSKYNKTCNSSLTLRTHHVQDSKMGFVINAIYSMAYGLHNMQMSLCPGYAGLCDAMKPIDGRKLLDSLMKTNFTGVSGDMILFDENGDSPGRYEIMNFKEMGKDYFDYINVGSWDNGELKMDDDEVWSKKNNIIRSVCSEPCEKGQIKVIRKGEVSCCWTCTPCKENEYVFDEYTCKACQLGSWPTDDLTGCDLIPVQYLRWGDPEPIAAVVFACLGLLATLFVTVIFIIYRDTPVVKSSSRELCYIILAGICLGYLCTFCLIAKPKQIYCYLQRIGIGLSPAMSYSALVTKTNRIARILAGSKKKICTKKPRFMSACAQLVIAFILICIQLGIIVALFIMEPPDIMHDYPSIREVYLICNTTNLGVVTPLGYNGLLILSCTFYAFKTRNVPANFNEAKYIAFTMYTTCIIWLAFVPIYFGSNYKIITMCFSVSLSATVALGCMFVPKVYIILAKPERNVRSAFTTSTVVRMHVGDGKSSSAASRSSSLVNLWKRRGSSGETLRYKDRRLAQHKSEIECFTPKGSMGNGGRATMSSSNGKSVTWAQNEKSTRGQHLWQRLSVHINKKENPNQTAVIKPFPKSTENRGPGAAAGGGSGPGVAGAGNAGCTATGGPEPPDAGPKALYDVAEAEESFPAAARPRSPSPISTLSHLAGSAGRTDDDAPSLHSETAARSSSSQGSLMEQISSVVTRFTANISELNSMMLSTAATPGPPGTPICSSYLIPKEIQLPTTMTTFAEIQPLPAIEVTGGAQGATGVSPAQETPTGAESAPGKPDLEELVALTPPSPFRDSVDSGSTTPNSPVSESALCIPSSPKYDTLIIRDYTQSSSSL
Method in brief: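 Calcium mobilization assay with fluorescence read-out in cells expressing mGlu5; full concentration-response curves; % Glu Max is the amplitude of response with 30 μM test compound as a percentage of the maximal response to 100 μM glutamate; values averaged over n-3.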

[3] = Volume of distribution at steady state in rat at 0.2 mg/kg, iv administered as cassette dose; type: ADME, organism-based; conditions: in vivo, read-out: Vdss
[4] = Half life in rat at 0.2 mg/kg, iv administered as cassette dose; type: ADME, organism-based; conditions: in vivo
[5] = target: Metabotropic glutamate receptor 3 (Rattus norvegicus, UniProt P31422); assay: Negative allosteric modulation of rat mGlu3 receptor assessed as calcium mobilization by cell based fluorescence assay; type: functional
Sequence of Metabotropic glutamate receptor 3 (P31422 whole entry): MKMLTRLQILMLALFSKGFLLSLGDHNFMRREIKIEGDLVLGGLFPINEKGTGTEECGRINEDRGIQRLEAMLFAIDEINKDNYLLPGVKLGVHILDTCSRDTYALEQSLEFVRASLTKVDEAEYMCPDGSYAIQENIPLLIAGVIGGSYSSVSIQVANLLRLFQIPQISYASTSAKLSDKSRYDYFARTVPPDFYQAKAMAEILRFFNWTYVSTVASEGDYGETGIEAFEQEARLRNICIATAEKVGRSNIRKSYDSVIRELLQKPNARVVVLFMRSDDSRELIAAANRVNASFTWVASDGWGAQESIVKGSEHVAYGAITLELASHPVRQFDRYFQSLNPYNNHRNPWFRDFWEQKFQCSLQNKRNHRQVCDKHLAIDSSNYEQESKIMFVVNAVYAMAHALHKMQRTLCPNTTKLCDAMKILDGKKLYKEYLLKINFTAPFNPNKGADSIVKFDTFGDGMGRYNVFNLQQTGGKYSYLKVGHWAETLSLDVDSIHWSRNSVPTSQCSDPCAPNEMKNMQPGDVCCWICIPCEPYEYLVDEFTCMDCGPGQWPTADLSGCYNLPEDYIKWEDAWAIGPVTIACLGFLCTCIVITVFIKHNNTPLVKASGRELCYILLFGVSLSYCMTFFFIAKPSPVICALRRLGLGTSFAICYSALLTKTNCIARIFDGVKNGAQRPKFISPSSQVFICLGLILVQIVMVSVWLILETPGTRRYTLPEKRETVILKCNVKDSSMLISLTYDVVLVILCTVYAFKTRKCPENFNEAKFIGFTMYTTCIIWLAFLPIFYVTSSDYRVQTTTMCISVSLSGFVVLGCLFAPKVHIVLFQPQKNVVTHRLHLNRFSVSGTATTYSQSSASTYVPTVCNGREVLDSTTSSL
Method in brief: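 Cell line stably expressing rat mGlu3 with the promiscuous G-protein Gα15. Calcium mobilization with fluorescence read-out, inhibition of the glutamate response. Full concentration-response curves, top concentration 30 μM. % Glu Max is the response with 30 μM test compound as a percentage of the maximal response to 100 μM glutamate. Values averaged over n-3.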

[6] = target: Metabotropic glutamate receptor 3 (Rattus norvegicus) (UniProt P31422); assay: Negative allosteric modulation of rat mGlu3 receptor assessed as amplitude response at 30 uM relative to glutamate
Sequence of Metabotropic glutamate receptor 3 (Rattus norvegicus) (P31422 23-879 limits assumed): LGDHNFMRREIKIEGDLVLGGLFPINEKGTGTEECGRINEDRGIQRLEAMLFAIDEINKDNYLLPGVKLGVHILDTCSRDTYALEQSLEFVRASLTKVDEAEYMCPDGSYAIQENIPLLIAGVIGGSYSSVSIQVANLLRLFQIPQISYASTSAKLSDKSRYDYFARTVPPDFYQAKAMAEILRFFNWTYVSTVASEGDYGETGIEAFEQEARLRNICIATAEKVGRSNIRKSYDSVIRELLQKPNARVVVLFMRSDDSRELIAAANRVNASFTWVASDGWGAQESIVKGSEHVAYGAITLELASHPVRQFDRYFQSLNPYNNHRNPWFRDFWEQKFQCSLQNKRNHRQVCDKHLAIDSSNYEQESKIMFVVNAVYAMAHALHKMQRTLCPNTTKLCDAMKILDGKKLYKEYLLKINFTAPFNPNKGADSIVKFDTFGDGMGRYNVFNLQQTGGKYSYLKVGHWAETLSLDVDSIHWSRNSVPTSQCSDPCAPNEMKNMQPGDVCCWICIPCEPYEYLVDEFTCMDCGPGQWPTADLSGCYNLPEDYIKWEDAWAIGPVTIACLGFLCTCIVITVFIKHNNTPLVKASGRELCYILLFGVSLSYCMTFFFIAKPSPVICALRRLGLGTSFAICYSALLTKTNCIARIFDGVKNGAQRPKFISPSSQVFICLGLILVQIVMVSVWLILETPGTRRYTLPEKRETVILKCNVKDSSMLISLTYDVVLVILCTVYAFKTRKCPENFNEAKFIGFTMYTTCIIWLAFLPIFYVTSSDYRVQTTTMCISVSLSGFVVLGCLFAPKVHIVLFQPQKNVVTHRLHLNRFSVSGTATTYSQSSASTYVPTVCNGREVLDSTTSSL
Method in brief: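 Calcium mobilization in cell line stably expressing rat mGlu3 with promiscuous Gα15; fluorescence read-out; amplitude of glutamate response with 30 μM test compound expressed as percentage of maximal response (100 μM glutamate); average of n = 3.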

[7] = target: Metabotropic glutamate receptor 2 (Rattus norvegicus) (UniProt P31421); assay: Negative allosteric modulation of rat mGlu2 receptor assessed as calcium mobilization at 30 uM by cell based fluorescence assay; type: functional
Sequence of Metabotropic glutamate receptor 2 (Rattus norvegicus) (P31421 19-872 limits assumed): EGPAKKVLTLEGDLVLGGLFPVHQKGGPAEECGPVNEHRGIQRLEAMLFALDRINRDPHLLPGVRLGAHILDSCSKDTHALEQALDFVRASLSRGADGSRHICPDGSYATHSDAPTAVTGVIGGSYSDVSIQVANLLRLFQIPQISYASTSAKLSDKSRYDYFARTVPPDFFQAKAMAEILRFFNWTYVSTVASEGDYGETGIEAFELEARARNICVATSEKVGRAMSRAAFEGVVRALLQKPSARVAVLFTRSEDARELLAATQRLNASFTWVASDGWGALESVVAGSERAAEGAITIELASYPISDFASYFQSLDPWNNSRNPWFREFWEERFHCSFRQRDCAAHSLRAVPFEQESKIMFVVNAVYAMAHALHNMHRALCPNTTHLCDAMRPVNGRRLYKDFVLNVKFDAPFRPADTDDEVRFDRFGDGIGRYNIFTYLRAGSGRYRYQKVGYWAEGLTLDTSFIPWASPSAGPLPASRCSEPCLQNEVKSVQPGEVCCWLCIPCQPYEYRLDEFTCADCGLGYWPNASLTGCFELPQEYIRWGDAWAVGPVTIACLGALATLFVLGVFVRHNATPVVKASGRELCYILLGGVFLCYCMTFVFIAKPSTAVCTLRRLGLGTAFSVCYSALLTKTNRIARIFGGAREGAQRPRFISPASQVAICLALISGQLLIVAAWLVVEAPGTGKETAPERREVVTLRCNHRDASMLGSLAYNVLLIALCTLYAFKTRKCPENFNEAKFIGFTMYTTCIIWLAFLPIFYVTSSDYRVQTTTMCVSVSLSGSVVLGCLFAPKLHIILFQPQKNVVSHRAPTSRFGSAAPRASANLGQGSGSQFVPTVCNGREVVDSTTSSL
Method in brief: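 Rat mGlu2 calcium mobilization assay with fluorescence read-out; full concentration-response curve analysis up to 30 μM top concentration.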

[8] = target: Metabotropic glutamate receptor 5 (Rattus norvegicus) (UniProt P31424); assay: Positive allosteric modulation of rat mGlu5 receptor assessed as calcium mobilization by cell based fluorescence assay; type: functional
Sequence of Metabotropic glutamate receptor 5 (Rattus norvegicus) (P31424 21-1203 limits assumed): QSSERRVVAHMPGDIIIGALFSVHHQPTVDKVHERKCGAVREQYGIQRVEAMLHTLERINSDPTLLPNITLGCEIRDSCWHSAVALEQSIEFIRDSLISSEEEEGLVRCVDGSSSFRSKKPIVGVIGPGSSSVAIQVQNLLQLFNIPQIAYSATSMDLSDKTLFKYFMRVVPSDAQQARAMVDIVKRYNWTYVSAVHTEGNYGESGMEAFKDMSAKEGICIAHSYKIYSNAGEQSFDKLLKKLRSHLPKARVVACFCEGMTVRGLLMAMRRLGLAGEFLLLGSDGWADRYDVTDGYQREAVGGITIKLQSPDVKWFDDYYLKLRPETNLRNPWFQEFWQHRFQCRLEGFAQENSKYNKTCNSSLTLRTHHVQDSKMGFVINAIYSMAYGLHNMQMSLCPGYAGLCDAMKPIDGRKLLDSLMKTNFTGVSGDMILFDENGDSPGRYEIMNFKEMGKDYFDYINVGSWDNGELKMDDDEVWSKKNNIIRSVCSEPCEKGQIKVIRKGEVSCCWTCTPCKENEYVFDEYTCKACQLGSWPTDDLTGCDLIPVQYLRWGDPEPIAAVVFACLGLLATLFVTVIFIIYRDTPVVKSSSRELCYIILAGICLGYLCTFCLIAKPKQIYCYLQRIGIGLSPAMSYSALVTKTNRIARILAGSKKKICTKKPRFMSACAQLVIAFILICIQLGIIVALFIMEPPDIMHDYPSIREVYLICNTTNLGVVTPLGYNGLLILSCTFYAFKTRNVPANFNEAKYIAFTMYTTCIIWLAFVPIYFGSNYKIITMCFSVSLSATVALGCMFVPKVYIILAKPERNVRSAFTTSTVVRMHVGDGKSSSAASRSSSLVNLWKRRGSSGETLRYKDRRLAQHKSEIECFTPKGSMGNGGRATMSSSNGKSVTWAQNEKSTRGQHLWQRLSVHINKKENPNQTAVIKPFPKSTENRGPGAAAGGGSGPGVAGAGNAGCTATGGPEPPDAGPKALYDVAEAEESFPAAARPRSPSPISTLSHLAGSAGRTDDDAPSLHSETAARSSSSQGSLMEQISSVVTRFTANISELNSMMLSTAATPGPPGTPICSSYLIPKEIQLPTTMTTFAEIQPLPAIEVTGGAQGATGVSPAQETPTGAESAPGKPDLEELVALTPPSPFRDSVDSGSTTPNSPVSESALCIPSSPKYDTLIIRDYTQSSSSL

[9] = target: Metabotropic glutamate receptor 5 (Rattus norvegicus) (UniProt P31424); assay: Modulation of rat mGlu5 receptor assessed as assessed as calcium mobilization at 30 uM by cell based fluorescence assay; type: functional
Brain = assay: Fraction unbound in rat brain; type: ADME, tissue-based
[10] = target: Metabotropic glutamate receptor 5 (Rattus norvegicus) (UniProt P31424); assay: Negative allosteric modulation of rat mGlu5 receptor assessed as calcium mobilization by cell based fluorescence assay; type: functional

SMILES	Fu (Plasma)	clearance [1] [mL/min/kg]	EC50 [2] [nM]	Vd [3] [L/kg]	half-life [4] [h]	IC50 [5] [nM]	Activity [6] [%]	Activity [7]	Activity [8]	Activity [9] [%]	Fu (Brain)	Activity [10]
C[C@@H]1CN(c2cccnc2)C(=O)c2cc(COc3ccc(Cl)cn3)nn21	0.118	50	> 30000	1.2	0.35	608	1.73					
CCOc1ccc(OCc2cc3n(n2)[C@H](C)CN(c2ccc(F)cc2)C3=O)cc1	0.005	82	> 30000	2.2	0.533	1160	3.39					
C[C@@H]1CN(c2ccc(F)cc2)C(=O)c2cc(COc3ccccn3)nn21								inactive				
C[C@@H]1CN(c2cc(F)cc(C#N)c2)C(=O)c2cc(COc3ccc(Cl)cn3)nn21	0.045	13	1040	2.2	3.23	315	1.92		Active	28	0.032	
C[C@@H]1CN(c2ccc(F)cc2)C(=O)c2cc(COc3ccc(Cl)cn3)nn21	0.034	29	2920	5.2	2.35	605	1.84		Active	81.4		
C[C@@H]1CN(c2c(F)cccc2F)C(=O)c2cc(COc3ccc(F)cn3)nn21	0.064		1230			181	1.49			50.8		Active
C[C@@H]1CN(c2cccc(Cl)c2)C(=O)c2cc(COc3ccc(F)cn3)nn21	0.034		1850			145	2.3			19.2		Active
